Data set [1] is described as follows: Cytotoxicity against C8166 cells by MTT assay. The class given is cell-based. The conditions noted are these: human. Summed up: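 C8166 cells were used, with viability read by MTT. Cytotoxicity was expressed as CC50.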
Data set [2] can be described thus: Selectivity index, CC50 against C8166 cell/ EC50 against HIV1. The class given is functional. The essentials:
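The ratio is CC50 divided by EC50. CC50 comes from MTT cytotoxicity in C8166 cells, and EC50 from inhibition of HIV-1 cytopathic effect.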

For data set [3], the system named is Human immunodeficiency virus 1. The data set can be described thus: Antiviral activity against HIV1. The class given is functional, organism-based. The essentials: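 HIV-1 activity was measured as inhibition of virus-induced cytopathic effect and reported as EC50.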

In general, CC50 refers to the concentration at which the toxic effect on the cells reaches its halfway point. A low value points to greater toxicity to the cells. Usually EC50 stands for the midpoint of the concentration-response curve. Low values mean higher potency in that assay, high ones lower potency in that assay.

`C=C[C@@](C)(O)CC[C@@]1(C)[C@H](C)C[C@H](O)[C@@]2(C)C(C)=CCC[C@H]12`: the CC50 in data set [1] is 653 µM. Besides, the “Ratio CC50/EC50” value in data set [2] is listed as above 10.99. The compound also had an EC50 in data set [3] of 59.4 µM.
For `C=C[C@](C)(O)CC[C@@]1(C)[C@H](C)C[C@H](O[C@@H]2O[C@@H](C)[C@H](O[C@@H]3O[C@H](CO)[C@@H](OC(C)=O)[C@H](O)[C@H]3O)[C@@H](O)[C@H]2O)[C@@]2(C)C(C)=CCC[C@H]12` the same measures were 305 µM, above 2.09 and 145 µM.
On to `C=C[C@](C)(O)CC[C@@]1(C)[C@H](C)C[C@H](O[C@@H]2O[C@@H](C)[C@H](O[C@@H]3O[C@H](COC(C)=O)[C@@H](O)[C@H](O)[C@H]3O)[C@@H](O)[C@H]2O)[C@@]2(C)C(C)=CCC[C@H]12`, for which, in data set [1], the CC50 stood at 121 µM. In addition, in data set [2], the “Ratio CC50/EC50” value is listed as 1.1. It took 110 µM to reach a half-maximal effect in data set [3] (EC50).
Consider `CC(=O)OC[C@H]1O[C@@H](O[C@@H]2[C@@H](O)[C@@H](O)[C@H](O[C@H]3C[C@@H](C)[C@](C)(CC/C(C)=C/CO)[C@H]4CCC=C(C)[C@]34C)O[C@H]2C)[C@H](O)[C@@H](O)[C@@H]1O`, for which, in data set [1], it took 136 µM to reach half-maximal cytotoxicity (CC50). In addition, the “Ratio CC50/EC50” value in data set [2] is 1.78. In data set [3], the EC50 was 76.3 µM.
`C[C@@H]1C[C@H](O)[C@@]2(C)C(CO)=CCC[C@@H]2[C@@]1(C)CC(=O)O` had a CC50 in data set [1] of 709 µM. Further, in data set [2], the “Ratio CC50/EC50” value is recorded as above 2.34. Moreover, it took 302 µM to reach a half-maximal effect in data set [3] (EC50).
As to `C[C@@H]1C[C@H](O)[C@@]2(C)C(C=O)=CCC[C@@H]2[C@@]1(C)CC(=O)O`, half-maximal cytotoxicity in data set [1] (CC50) was put at 713 µM. The “Ratio CC50/EC50” value in data set [2] is given as above 2.19. Further, the EC50 in data set [3] was 325 µM.
Regarding `CC1=CCC[C@@H]2[C@@](C)(CC/C(C)=C/CO)[C@H](C)C[C@H](O[C@@H]3O[C@@H](C)[C@H](O[C@@H]4O[C@H](CO)[C@@H](O)[C@H](O)[C@H]4O)[C@@H](O)[C@H]3O)[C@@]12C`, the CC50 in data set [1] worked out at 325 µM. Besides, the “Ratio CC50/EC50” value in data set [2] is reported as above 3.82. In addition, a half-maximal effect in data set [3] (EC50) was put at 85.1 µM.
The corresponding values for `CC1=CCC[C@@H]2[C@@](C)(CC(=O)O)[C@H](C)C[C@H](O)[C@@]12C` [AYLTHONIC ACID] are 751 µM, above 3.81 and 197 µM.
The compound `Cc1cn([C@H]2C[C@H](N=[N+]=[N-])[C@@H](CO)O2)c(=O)[nH]c1=O` [ZIDOVUDINE] displayed a CC50 in data set [1] of 5750 µM. The “Ratio CC50/EC50” value in data set [2] stood at 390406.06. In addition, the EC50 in data set [3] was found to be 0.0147 µM.

The values above are taken from ChEMBL document CHEMBL1141462, “Tetranorclerodanes and clerodane-type diterpene glycosides from Dicranopteris dichotoma” (J Nat Prod, 2007).
